Data reported in ChEMBL document CHEMBL1123727, “Synthesis of 6-substituted beta-carbolines that behave as benzodiazepine receptor antagonists or inverse agonists” (J Med Chem, 1987).
The source made the active and inactive calls. The rule behind the calls is not given here.

Assays:
[1] = target: GABA-A receptor; anion channel; test: In vitro displacement of [3H]diazepam from GABA-A benzodiazepine receptor in rat cerebral cortex; assay type: tissue-based
Outline: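 Cortex from adult male Sprague–Dawley rats homogenized in 50 mM Tris-HCl pH 7.4, homogenization–centrifugation repeated three times in total. Membranes incubated with graded compound concentrations and [3H]diazepam (final 2 nM) for 90 min at 4 °C. Bound ligand collected by rapid GF/B filtration and counted by liquid scintillation. Nonspecific binding defined with 5 μM flunitrazepam.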

Mus musculus [2] = test: Dose required to induce convulsions in mice treated with subconvulsant pentylenetetrazole (40 mg/kg); assay type: functional
Outline: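 Adult male mice (20–25 g) given drug ip (suspended in 10% diluted emulphor–90% saline, HCl salts), then challenged 5 min later with subconvulsant PTZ (40 mg/kg ip). Two independent raters observed clonic-tonic convulsions. ED50 = dose inducing convulsions in 50% of mice. Highest dose tested 40 mg/kg.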

Mus musculus [3] = test: Dose required to antagonize Diazepam (2.5 mg/kg) anticonvulsant effects in mice treated with pentylenetetrazole (80 mg/kg) (inactive); assay type: functional, organism-based
Mus musculus [4] = test: Dose required to antagonize Diazepam (2.5 mg/kg) anticonvulsant effects in mice treated with pentylenetetrazole (80 mg/kg); assay type: functional
Outline: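 Adult male mice (20–25 g) given diazepam 2.5 mg/kg ip in 10% diluted emulphor–90% saline. Drug or vehicle given ip 5 min later, then PTZ 80 mg/kg ip (CD100) after another 5 min. Two independent raters scored clonic-tonic convulsions; animals counted protected if seizure-free for 15 min. ED50 = dose antagonizing diazepam's anticonvulsant effect in 50% of mice.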

[5] = In vitro displacement of [3H]-diazepam from GABA-A benzodiazepine receptor in rat cerebral cortex; assay type: tissue-based
Outline: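 Cortex from adult male Sprague–Dawley rats homogenized in 50 mM Tris-HCl pH 7.4, washed three times and resuspended. Incubated with varying test concentrations and [3H]diazepam (2 nM final) for 90 min at 4 °C. Ended by GF/B filtration, radioactivity counted by scintillation. Nonspecific binding defined with 5 μM flunitrazepam. IC50 reported.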

Mus musculus [6] = test: Dose required to induce convulsions in mice treated with subconvulsant pentylenetetrazole (40 mg/kg) (inactive); assay type: functional, organism-based

Row | Structure (SMILES) | IC50 [1] [nM] | other results
1 | CC(=O)c1cc2c3ccccc3nc-2c[nH]1 | 58 | –
2 | OCc1cc2c3cc(NCc4ccccc4)ccc3nc-2c[nH]1 | 76 | ED50 (Mus musculus [2]): 40 mg/kg; ED50 (Mus musculus [3]): inactive
3 | c1ccc2c(c1)[nH]c1cnccc12 [NORHARMANE] | – | IC50 [5]: 1620 nM
4 | c1ccc(CNc2ccc3[nH]c4ccccc4c3c2)cc1 | > 5000 | –
5 | COC(=O)c1cc2c(cn1)[nH]c1ccc(NCc3ccccc3)cc12 | 10 | ED50 (Mus musculus [4]): 15.5 mg/kg; ED50 (Mus musculus [6]): inactive

More lines, in order of falling IC50 [1], values ahead:

Row | IC50 [1] [nM] | Structure (SMILES) | other results
6 | 1470 | OCc1cc2c3ccccc3nc-2c[nH]1 | –
7 | 1300 | Nc1ccc2[nH]c3cnccc3c2c1 | –
8 | 106 | c1ccc(CNc2ccc3[nH]c4cnccc4c3c2)cc1 | ED50 (Mus musculus [2]): 28 mg/kg; ED50 (Mus musculus [4]): 38 mg/kg
9 | 50 | O=C(OC1CCCC1)c1cc2c3ccccc3nc-2c[nH]1 | –
